Source: PubChem BioAssay
Apaf1 activ: activates human Apaf-1 apoptosome | O14727 | Apaf-1 apoptosome caspase-3 activation, DEVD-Rh110 fluorescence; hits give low values | activity change, negative = activation, % at 20 µM | 330,000 tested, 0.31% active;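 active means activity change at or below -40% at 20 µM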
Target sequence (O14727 whole entry, looked up): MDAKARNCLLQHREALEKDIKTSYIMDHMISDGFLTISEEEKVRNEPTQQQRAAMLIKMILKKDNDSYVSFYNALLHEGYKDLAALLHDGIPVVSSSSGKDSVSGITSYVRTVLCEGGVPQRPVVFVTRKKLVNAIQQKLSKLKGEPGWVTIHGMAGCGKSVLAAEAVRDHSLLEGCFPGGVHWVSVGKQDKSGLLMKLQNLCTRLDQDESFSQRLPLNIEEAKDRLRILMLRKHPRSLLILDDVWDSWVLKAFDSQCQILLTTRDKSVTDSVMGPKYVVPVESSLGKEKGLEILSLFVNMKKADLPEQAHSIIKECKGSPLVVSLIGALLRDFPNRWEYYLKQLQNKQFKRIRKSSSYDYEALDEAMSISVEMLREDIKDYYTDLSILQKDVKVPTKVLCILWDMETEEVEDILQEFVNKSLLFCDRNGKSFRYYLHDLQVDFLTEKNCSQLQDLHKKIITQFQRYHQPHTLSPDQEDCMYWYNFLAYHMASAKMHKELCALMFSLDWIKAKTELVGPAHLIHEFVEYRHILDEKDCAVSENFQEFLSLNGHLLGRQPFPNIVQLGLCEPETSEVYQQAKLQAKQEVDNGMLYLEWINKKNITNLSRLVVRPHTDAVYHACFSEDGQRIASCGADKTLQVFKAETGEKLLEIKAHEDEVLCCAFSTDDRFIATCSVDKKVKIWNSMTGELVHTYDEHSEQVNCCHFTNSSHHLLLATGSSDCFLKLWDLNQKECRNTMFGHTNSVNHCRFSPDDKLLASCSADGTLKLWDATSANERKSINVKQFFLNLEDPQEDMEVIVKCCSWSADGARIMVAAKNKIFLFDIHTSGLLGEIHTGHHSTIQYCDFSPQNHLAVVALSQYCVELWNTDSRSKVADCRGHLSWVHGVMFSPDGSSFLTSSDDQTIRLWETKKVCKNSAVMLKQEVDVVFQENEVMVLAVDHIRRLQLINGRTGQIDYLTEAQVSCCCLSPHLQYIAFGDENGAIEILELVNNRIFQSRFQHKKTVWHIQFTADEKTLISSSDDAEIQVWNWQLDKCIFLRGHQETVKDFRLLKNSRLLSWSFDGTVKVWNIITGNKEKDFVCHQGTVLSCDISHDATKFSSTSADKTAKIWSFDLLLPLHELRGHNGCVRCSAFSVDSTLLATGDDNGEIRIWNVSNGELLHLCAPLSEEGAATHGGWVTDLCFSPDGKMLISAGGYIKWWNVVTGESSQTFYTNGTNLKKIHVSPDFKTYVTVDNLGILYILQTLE
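Material: biochemical Apaf-1 apoptosome reconstitution; Medium: 20 mM HEPES buffer, pH 7.5, containing CHAPS and BSA; Reagent: dATP, cytochrome c, and (Z-DEVD)2-Rh110 caspase-3 substrate; Times: 30 min preincubation, 50 min reaction, room temperature; Signal: Rh110 fluorescence, excitation 480 nm, emission 540 nm; Measure: Caspase-3 activity via Apaf-1.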
Rh110 interf act: counter-screen for Apaf-1 activators: fluorescence interference. shares compounds with Apaf1 activ. Rh110 fluorescence interference, quenched caspase reaction, Ex480/Em540. fluorescence interference (activity change), % at 20 µM, hits read low. 980 tested, under 10 active. AID 504616;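 active means mean activity change at or below -40% when tested at 20 µM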
Apaf-1 act conf: confirmation of human Apaf-1 activators. shares compounds with Apaf1 activ. reconstituted apoptosome caspase-3 activity, DEVD-Rh110 fluorescence; hits give low values. activity change, negative = activation, % at 20 µM. 980 tested, 5% active. AID 504617;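 active means mean activity change at or below -40%, meaning activation of 40% or more, at 20 µM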
Apaf1 act interf: Apaf-1 activator counter-screen fluorescence artifact. shares compounds with Apaf1 activ. fluorescence interference counterscreen, Apaf-1 activator assay. EC50, µM. 55 tested, under 10 active. AID 588592; call rule not given here
Active calls of the source: *; . = no result shown. Only a sample is shown.

SMILES | Apaf1 activ | Rh110 interf act | Apaf-1 act conf | others
COc1ccc(C)cc1NC(=O)COC(=O)C1COc2ccccc2O1 (configuration not stated) | -53* | -1 | 10
C/C(=N\NC(=O)c1nnn(-c2nonc2N)c1-c1cccs1)c1ccc(C)cc1 | -44* | 8 | 7
Cc1ccc(N2CCN(S(=O)(=O)c3cccs3)CC2C)cc1 (configuration not stated) | 62 | . | .
N#C[C@@H]1[C@@H]2C(=O)N(c3ccc4c(c3)OCCO4)C(=O)[C@@H]2C2c3ccccc3C=CN21 (some centres not stated) | 78 | . | .
Cc1cccc(CN2C(=O)/C(=C\c3ccc(C(=O)NCCCN4CCN(C)CC4)cc3)Oc3ccccc32)c1 | 53 | . | .
N=c1n(CC(=O)c2ccc(Br)cc2)c2ccccc2n1Cc1ccccc1 | 53 | . | .
Cc1ccc(NC(=O)C2CCN(C(=O)[C@@H]3Cc4ccccc4CN3)CC2)c(C)c1 | -72* | -4 | 9
N#Cc1ccccc1OCC(=O)OCC(=O)N1CCCC1 | -110* | 11 | 15
C#CCOCCOCCOCCNc1nc(N2CCN(C(=O)[C@H](CCCN=C(N)N)n3cc(C(N)[C@@H](C)CC)nn3)CC2)nc(N2CCN(C(=O)[C@H](CCCCN)n3cc([C@@H](N)[C@H](C)CC)nn3)CC2)n1 (some centres not stated) | 50 | . | .
COc1ccc(CCNC(=O)CSc2nnc(-c3ccco3)c(-c3ccco3)n2)cc1OC | 43 | . | .
Cc1[nH]c(=O)[nH]c(=O)c1CSCC(=O)OCC(=O)c1ccc(Br)cc1 | -139* | -3 | 15
CSc1ccc2c(c1)C(N1CCN(C)CC1)Cc1ccccc1S2 (configuration not stated) | 48 | . | .
CCN1C(=NCCc2ccc(Br)cc2)N[C@@H](c2ccccc2)[C@H](C(=O)OC)[C@H]1C | 45 | . | .
CCCC[n+]1ccn(C2=C([O-])c3ccccc3C(=O)/C2=N\S(=O)(=O)c2ccc(Cl)cc2)c1 | 52 | . | .
O=S(=O)(/N=C/N1CCOCC1)c1ccc(Cl)cc1 | 43 | . | .
O=C(O)CC(C(=O)O)N1C(=O)/C(=C/C=C/c2ccco2)SC1=S (configuration not stated) | 85 | . | .
O=C(Nc1cccc(CCc2ccccn2)c1)c1cc(F)c(F)cc1Cl | -109* | 10 | 17
O=C1N(c2ccccc2)c2ccccc2C1(Cc1ccncc1)Cc1ccncc1 | 5 | . | .
Nc1nc2ccc(OC(F)(F)F)cc2s1 | -1 | . | .
CC1=C(CC(=O)c2ccccc2)C(=O)c2ccccc2C1=O | 45 | . | .
Cc1cccc(NC(=O)c2sc3nc4c(c(-c5cccs5)c3c2N)CN(C)CC4)c1 | 50 | . | .
Cn1c(=O)c2c(SCC(=O)NC3CCCC3)nc(CC(C)(C)C)nc2n(C)c1=O | -508* | 0 | 8
S=C(Nc1ccc(Cl)cc1)Nc1cccc2cnccc12 | 83 | . | .
CCOC(=O)C1CCCN(c2cc(NCCCO)c([N+](=O)[O-])c3nonc23)C1 (configuration not stated) | 40 | . | .
O=C(Oc1ccc[nH]c1=O)c1cc([N+](=O)[O-])cc([N+](=O)[O-])c1 | 93 | . | .
SMILES | Apaf1 activ | Rh110 interf act | Apaf-1 act conf | others
Cc1ccc2c(c1)C(=O)C(=O)N2Cc1ccc(Cl)cc1 | 40 | . | .
CC(/C=C\c1cccnc1)=C/C(=O)O | -84* | -2 | -46* | Apaf1 act interf=>100
COc1ccccc1Nc1cc2cc(Br)ccc2c(=O)[nH]1 | 97 | . | .
COc1ccc(-c2nc(C(=O)NCC3CCCO3)cc3c2[nH]c2ccccc23)cc1 (configuration not stated) | -224* | 17 | 21
CCN1CCN(C(=O)CN(c2cc(OC)ccc2OC)S(C)(=O)=O)CC1 | -191* | 3 | 13
O=C1C(O)=C(O)C(=O)c2ccccc21 | 92 | . | .
Cc1cc(C)c(S(=O)(=O)NCc2ccc3c(c2)cc(C)n3C)c(C)c1 | 44 | . | .
Cc1cccc(Oc2nc(-c3ccccn3)nc3ccccc23)c1 | -553* | 12 | 12
NC(=NCCCCCCN=C(N)/N=C(\N)Nc1ccc(Cl)cc1)/N=C(\N)Nc1ccc(Cl)cc1 | 76 | . | .
CCc1ccc(S(=O)(=O)/N=C2\C=C(Nc3ccc(C(=O)O)cc3)C(=O)c3ccccc32)cc1 | 96 | . | .
COc1ccccc1NC1=C(N2CCCCC2)C(=O)c2ccccc2C1=O | 95 | . | .
CC(Oc1ccc(Br)cc1)C(=O)NCC(C)(C)N1CCOCC1 (configuration not stated) | 47 | . | .
Cc1nn(-c2ccccc2)c(C)c1CN(C)C(=O)c1ccc(S(=O)(=O)NCc2ccco2)cc1 | 49 | . | .
c1cc2cn[nH]c2cc1NC1CCCCCC1 | 53 | . | .
COCCNC(=O)c1c(N)n(-c2ccccc2)c2nc3ccccc3nc12 | 81 | . | .
c1cc2c3c(cccc3c1)C(N1CCCCC1)=N2 | 91 | . | .
O=C(N/N=C/c1cn(-c2ccccc2)nc1-c1cccnc1)c1ccccc1 | -52* | 0 | 16
c1ccc(-c2cn3nc4c(nc3n2)CCCC4)cc1 | 57 | . | .
Cc1ccsc1C=Nc1ccc(O)cc1 | 94 | . | .
CCCCCCCCCCCCCCCC(O)C(N)CO (configuration not stated) | 80 | . | .
Cc1ccccc1C(=O)N1CCC(n2nccc2NC(=O)CCOc2ccccc2)CC1 | -187* | 0 | 3
NC(=O)C1CCN(C2=C(Cl)C(=O)c3ccccc3C2=O)CC1 | 73 | . | .
CC1=NN(c2ccccc2)C(=O)/C1=C\c1ccc(Oc2ccc([N+](=O)[O-])cc2[N+](=O)[O-])cc1 | 92 | . | .
CC(=O)Nc1c(S(=O)(=O)c2ccccc2)c2nc3ccccc3nc2n1Cc1ccccc1 | 60 | . | .
Cc1ccc2nc(-c3ccc(NC(=S)NC4CC(C)(C)NC(C)(C)C4)cc3)sc2c1 | 50 | . | .
SMILES | Apaf1 activ | Rh110 interf act | Apaf-1 act conf | others
CNC(=S)NNC(=O)c1sccc1OCc1cccc(C(F)(F)F)c1 | -190* | 12 | 7
COc1ccc(N)cc1-n1c(C)ccc1C | 84 | . | .
COCCn1c(=S)[nH]c2cc(OC)c(OC)cc2c1=O | -93* | 2 | 7
CCN(c1ccccc1)S(=O)(=O)c1ccc(Cl)c(NC(=O)COC(=O)c2cc(O)c3ccccc3c2O)c1 | 48 | . | .
O=C1CCc2ccc(OCCCCN3CCN(c4cccc(Cl)c4Cl)CC3)cc2N1 | 43 | . | .
CCOc1cc(CNc2ccc(N3CCCCC3)cc2)cc(Br)c1OCC(=O)NC(C)(C)C | 44 | . | .
Cc1ccc(-n2nc3ccc(N)cc3n2)c(C)c1 | 68 | . | .
CC(C)NS(=O)(=O)c1ccc(OCC(=O)N(C)Cc2ccccc2)cc1 | -555* | 8 | 17
COc1ccc(C(=O)n2nc(-c3ccccc3)nc2N)cc1OC | -363* | -6 | 10
Cc1ccc(NC(=O)CC(C)N2CCCC2)cc1 (configuration not stated) | -79* | 10 | 13
Cc1ccc(C(=O)NC2(O)C(=O)c3ccccc3C2=O)cc1C | 97 | . | .
